Screening results from PubChem.
Only some compounds are listed: those with a hit (about 1.9% of all), similar ones and a draw of the others.
LEDGF integ inh = blockers of LEDGF/p75-dependent integrase strand transfer – biochemical, TR-FRET, high throughput, primary screen; inhibition, % at 3.7 µM; HIV-1 integrase (with human LEDGF/p75); TR-FRET IN-LEDGF/p75 DNA integration, Eu/Cy5; 370,000 tested, 0.64% active; AID 743269, 2014;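 active means inhibition above the screen-wide mean plus 3 SD, cut at about 13% in these data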;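 further: signal is the Cy5 over europium emission ratio at 671 and 618 nm; 0% = plate median of compound wells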
TDP2 inh = human TDP2 enzyme inhibitors, primary screen, biochemical, epi absorbance, recombinant enzyme; T5PNP hydrolysis, p-nitrophenol absorbance 415 nm; inhibition, % at 12.8 µM; 370,000 tested, 0.34% active;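 active means inhibition above the mean of all tested compounds plus 3 SD, set per campaign, cut at about 25% in these data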;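 further: 0% = DMSO with enzyme and 100% = buffer with substrate but no TDP2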
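Assay system: recombinant human TDP2 / Reagent: T5PNP substrate at 5 mM, a TopII-DNA adduct mimic / Measured by: epi absorbance from released p-nitrophenol / Evaluation: % inhibition relative to enzyme-containing and enzyme-free wells / Control set: enzyme-free and DMSO wells / Replicates: each compound tested once, singlicate / Schedule: enzyme reaction with compound for 2 h at 37 °C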
CASP6 VEID inh = human caspase-6 inhibitors, primary screen, biochemical, VEID-R110 fluorescence, single point, set 2. P55212. purified caspase-6, Z-VEID-R110 cleavage fluorescence. inhibition, % at 12.5 µM. 350,000 tested, 0.53% active;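 active means mean inhibition across replicates at least about 35%, with every replicate also reaching that limit, limit read from the data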;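 further: 0% = median of neutral control wells and 100% = no fluorescence left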
MBD2 inh = inhibitors of MBD2 binding to methylated DNA, primary screen, biochemical, TR-FRET, DNA-binding domain, human; 370,000 tested, 0.31% active; Methyl-CpG-binding domain protein 2 (Homo sapiens), Q9UBB5; AID 686964, 2013; inhibition, % at 4.4 µM; MBD2 binding to methylated oligonucleotide; in the data active means inhibition above about 13%
UHRF1 MBD2 ctr = UHRF1 methylated DNA binding inhibitors, primary screen, counter-screen for MBD2 inhibitor project, biochemical, TR-FRET, human UHRF1, single concentration. UHRF1 binding to methylated oligo. inhibition, % at 4.4 µM. 370,000 tested, 0.75% active. AID 687016, 2013; in the data active means inhibition above about 21%;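 further: UHRF1 SRA domain binding a hemimethylated CpG hairpin DNA probe; 0% = median of test compound wells and 100% = reference inhibitor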
NSD2 inh = NSD2 histone methyltransferase inhibitors, primary screen, biochemical, AlphaScreen, single concentration, set 2. Histone-lysine N-methyltransferase NSD2 (Homo sapiens), O96028. NSD2 peptide methylation, 120 min. inhibition, % at 12.5 µM. 310,000 tested, 0.54% active. AID 743445, 2014; in the data active means inhibition above about 50%
The depositor's hits bear a star.

How did Cc1ccc(OC(=O)N(C)C[C@H]2OCc3ccccc3-c3c(n(C)c4ccccc34)C(=O)N([C@H](C)CO)C[C@H]2C)cc1 do in these assays?
CASP6 VEID inh: -1.6

How did CN1CCCC1C(O)(c1ccccc1)c1ccccc1 (stereo not given) do in these assays?
LEDGF integ inh: 0.6; TDP2 inh: -8.5; MBD2 inh: 1.4; UHRF1 MBD2 ctr: 2.4; NSD2 inh: -0.9

How did CCC1CO/C(=C(\C(Cl)=C(Cl)Cl)[N+](=O)[O-])N1Cc1ccc(Cl)nc1 (stereo not given) do in these assays?
LEDGF integ inh: -4.9; TDP2 inh: -5.5; CASP6 VEID inh: 2.8; MBD2 inh: -1.3; UHRF1 MBD2 ctr: 3.1; NSD2 inh: 3.3

Results for O=C(Cc1cccnc1)N1CCCCN2[C@H](CO)[C@@H](c3ccc(/C=C/c4ccccc4)cc3)[C@H]2C1 ?
CASP6 VEID inh: -0.5

Results for COc1ccc(/C=N\N=C(N)N)cc1 ?
LEDGF integ inh: 0.4; TDP2 inh: 3.1; CASP6 VEID inh: -3.3; MBD2 inh: -1.4; UHRF1 MBD2 ctr: -1.4; NSD2 inh: -0.1

What do the screens show for `Nc1c2c(nc3sc4c(c13)CCCC4)CCCC2`?
LEDGF integ inh: 1.9; TDP2 inh: 0.3; CASP6 VEID inh: -2.0; MBD2 inh: 9.4; UHRF1 MBD2 ctr: 28.8*; NSD2 inh: -0.8

How did CC(Cc1ccccc1)NCc1ccccc1O (stereo not given) do in these assays?
LEDGF integ inh: -4.3; TDP2 inh: 6.2; CASP6 VEID inh: 1.8; MBD2 inh: 3.0; UHRF1 MBD2 ctr: 34.8*; NSD2 inh: 0.9

How did Cc1nc2c(=O)n(C)c(=O)nc-2n(C)n1 do in these assays?
LEDGF integ inh: -24.6; TDP2 inh: 85.6*; MBD2 inh: 16.1*; UHRF1 MBD2 ctr: 7.2

Results for O=C(C(=C1N(Cc2ccc(Cl)nc2)CCN1Cc1ccc(Cl)nc1)[N+](=O)[O-])C(Cl)Cl ?
LEDGF integ inh: -5.2; TDP2 inh: 7.9; CASP6 VEID inh: 36.0*; MBD2 inh: -0.9; UHRF1 MBD2 ctr: 2.4; NSD2 inh: -0.9

Results for Cc1c(N=Nc2c(O)[nH]c(=O)[nH]c2=O)c(=O)n(-c2ccccc2)n1C ?
LEDGF integ inh: -5.0; TDP2 inh: -8.7; CASP6 VEID inh: 40.8*; MBD2 inh: -4.1; UHRF1 MBD2 ctr: -0.5; NSD2 inh: -6.1

Results for Cc1ccccc1-c1ccc([C@H]2[C@H]3CN(C(=O)Cc4ccccn4)CCCCN3[C@H]2CO)cc1 ?
CASP6 VEID inh: 13.3

Results for CN(C(=O)Oc1ccc(Cl)c2cccnc12)c1ccccc1 ?
LEDGF integ inh: 1.5; TDP2 inh: -0.2; MBD2 inh: 7.3; UHRF1 MBD2 ctr: 21.3*; NSD2 inh: -1.5

Results for COP(=O)(OC)C(C)NC(=O)OCc1ccccc1 (stereo not given) ?
LEDGF integ inh: -2.2; TDP2 inh: 10.3; MBD2 inh: -1.2; UHRF1 MBD2 ctr: 3.8; NSD2 inh: -3.0

Results for O=[N+]([O-])c1ccc(O)c([N+](=O)[O-])c1 ?
LEDGF integ inh: 4.4; TDP2 inh: -10.8; CASP6 VEID inh: -0.7; MBD2 inh: -3.0; UHRF1 MBD2 ctr: 0.4

How did CN1C(=O)C(c2ccc([N+](=O)[O-])cc2[N+](=O)[O-])C(=O)N(C)C1=O do in these assays?
LEDGF integ inh: -1.8; TDP2 inh: -5.6; CASP6 VEID inh: 2.9; MBD2 inh: -1.2; UHRF1 MBD2 ctr: 20.9*; NSD2 inh: 9.5

What do the screens show for `NC(N)=N/N=C/c1ccc(N(c2ccccc2)c2ccccc2)cc1`?
LEDGF integ inh: 2.2; TDP2 inh: -12.0; CASP6 VEID inh: 63.1*; MBD2 inh: -2.8; UHRF1 MBD2 ctr: -0.2; NSD2 inh: -55.5
